Data on 7 compounds can be found in ChEMBL document CHEMBL2412994, “Solid phase synthesis of Smac/DIABLO-derived peptides using a 'Safety-Catch' resin: identification of potent XIAP BIR3 antagonists” (Bioorg Med Chem, 2013).

The Kd is the constant that tells how readily two partners part at equilibrium. Low values mean higher affinity, high ones lower affinity.

The source made the active and inactive calls. The rule behind the calls is not given here. Square brackets hold non-standard residues; d marks the D form. Peptide text beside a SMILES is read from it. Phg = N[C@H](C(=O)O)c1ccccc1; NMeA = CN[C@@H](C)C(=O)O

The test system of one assay is MDA-MB-231. Put plainly: Cytotoxicity against human MDA-MB-231 cells assessed as cell viability after by MTT assay. It counts as functional. A digest of the protocol:
(§1)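 MTT viability assay. MDA-MB-231 cells were seeded at 1 × 10⁴ cells/well and MCF-7 cells at 2 × 10⁴ cells/well, then held 24 h at 37 °C in 5% CO₂. Medium was replaced with treatments; vehicle controls received matched DMSO. After 72 h, MTT (10 mg/ml stock) was added for 2 h in the dark. Formazan was dissolved in DMSO and read at 550 nm. Viability relative to untreated control at 100 µM.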
Background: Tetrazolium assays rely on reduction of a dye to a coloured formazan, in cell work by metabolically active cells.

For the next assay, the system named is MCF7. Nature of the assay: Cytotoxicity against human MCF7 cells assessed as cell viability after by MTT assay. It counts as functional. The gist of the method: as §1
Assay [1] deals with E3 ubiquitin-protein ligase XIAP (Homo sapiens, UniProt P98170). Nature of the assay: Binding affinity to XIAP BIR3-domain (unknown origin).
Sequence of E3 ubiquitin-protein ligase XIAP (P98170 whole entry): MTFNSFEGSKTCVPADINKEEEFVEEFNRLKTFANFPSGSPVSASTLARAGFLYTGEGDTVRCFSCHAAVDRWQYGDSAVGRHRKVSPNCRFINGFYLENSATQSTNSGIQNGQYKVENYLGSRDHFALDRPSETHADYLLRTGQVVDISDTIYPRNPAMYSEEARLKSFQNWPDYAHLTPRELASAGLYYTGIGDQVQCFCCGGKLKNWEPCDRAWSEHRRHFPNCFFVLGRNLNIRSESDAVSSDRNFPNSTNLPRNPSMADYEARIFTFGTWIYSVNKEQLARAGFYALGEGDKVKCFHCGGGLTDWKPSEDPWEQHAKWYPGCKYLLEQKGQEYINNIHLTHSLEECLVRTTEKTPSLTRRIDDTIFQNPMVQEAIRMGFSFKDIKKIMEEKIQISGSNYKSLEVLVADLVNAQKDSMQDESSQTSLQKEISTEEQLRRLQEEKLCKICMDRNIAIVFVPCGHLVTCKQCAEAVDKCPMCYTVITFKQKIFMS

On to `CN[C@@H](C)C(=O)N[C@H](C(=O)N1C[C@H](c2ccccc2)C[C@H]1C(=O)N[C@@H]1CCCc2ccccc21)C(C)(C)C`, for which the Activity in the assay on MDA-MB-231 was 54.6%; with MCF7, 79.4%.
Consider `CN[C@@H](C)C(=O)N[C@H](C(=O)N1C[C@H](c2ccccc2)C[C@H]1C(=O)NC(c1ccccc1)c1ccccc1)C(C)(C)C`, for which the Activity in the assay on MDA-MB-231 was determined as 50.1%; in the assay on MCF7, 62.3%.
For the compound `CN[C@@H](C)C(=O)N[C@H](C(=O)N1CCC[C@H]1C(=O)N[C@@H](Cc1ccccc1)C(=O)N[C@@H](Cc1ccc(O)cc1)C(N)=O)C(C)C` (H-[NMeA]VPFY-NH2), the Kd in assay [1] is 40 nM. Further, the result in the assay on MDA-MB-231 and in the assay with MCF7 was inactive.
`CC(C)[C@H](NC(=O)[C@H](C)N)C(=O)N1CCC[C@H]1C(=O)N[C@H](C(=O)N[C@@H](Cc1ccc(O)cc1)C(N)=O)c1ccccc1` (H-AVP[Phg]Y-NH2) had a Kd in assay [1] of 30 nM. Further, the result with MDA-MB-231 and with MCF7 was inactive.
Consider H-AVPFY-NH2, for which, in assay [1], the affinity, expressed as Kd, was 60 nM. Further, the outcome with MDA-MB-231 and in the assay on MCF7 was inactive.
As to `CN[C@@H](C)C(=O)N[C@H](C(=O)N1C[C@H](Oc2ccccc2)C[C@H]1C(=O)NC(c1ccccc1)c1ccccc1)C(C)(C)C`, the values for the Activity with MDA-MB-231 and with MCF7 were 50.3% and 58.6%, respectively.
Regarding `CN[C@@H](C)C(=O)N[C@H](C(=O)N1C[C@H](Oc2ccccc2)C[C@H]1C(=O)N[C@@H]1CCCc2ccccc21)C(C)(C)C`, the Activity was 58.1% in the assay on MDA-MB-231 and 70.8% in the assay on MCF7.
